MrgX1 allo act: human MrgX1 positive allosteric modulation, primary screen. Q96LB2. MrgX1-HEK293, Fluo-4 calcium flux, FDSS; active compounds read high. B-score at 10 µM. actives 0.63% (n = 310,000). AID 588675;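 active means plate-corrected calcium response at least 3 library SD above typical, normal starting fluorescence, not activating the receptor alone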;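 further: compound read alongside a low EC10 to EC30 dose of BAM8-22 agonist; peak minus trough fluorescence over baseline measured at the second addition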
Target sequence (Q96LB2 whole entry, looked up): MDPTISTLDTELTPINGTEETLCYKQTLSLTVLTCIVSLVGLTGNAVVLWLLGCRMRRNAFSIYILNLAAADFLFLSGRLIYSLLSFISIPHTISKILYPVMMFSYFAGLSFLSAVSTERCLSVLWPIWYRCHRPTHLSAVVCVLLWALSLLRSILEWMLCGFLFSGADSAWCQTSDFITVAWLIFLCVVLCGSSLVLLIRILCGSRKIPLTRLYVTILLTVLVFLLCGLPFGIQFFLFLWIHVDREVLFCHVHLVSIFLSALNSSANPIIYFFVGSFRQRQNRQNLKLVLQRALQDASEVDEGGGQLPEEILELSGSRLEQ
RGS4 block: inhibitors of human RGS4; B-score at 10 µM; actives 0.45% (n = 310,000); HEK293 M3R/RGS4 inducible, Fluo-4 calcium flux; active compounds read high; triggered by carbachol at its EC20;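 active means B-score, a plate-corrected calcium signal, over three deviations above library mean, with baseline fluorescence within five deviations of library mean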;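 further: RGS4 expression induced by doxycycline in cells with stable M3 receptor; B-score is computed from the integrated fluorescence ratio over baseline after carbachol; higher B-score means a larger calcium signal and so more RGS4 inhibition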
Target sequence (P49798 whole entry, looked up): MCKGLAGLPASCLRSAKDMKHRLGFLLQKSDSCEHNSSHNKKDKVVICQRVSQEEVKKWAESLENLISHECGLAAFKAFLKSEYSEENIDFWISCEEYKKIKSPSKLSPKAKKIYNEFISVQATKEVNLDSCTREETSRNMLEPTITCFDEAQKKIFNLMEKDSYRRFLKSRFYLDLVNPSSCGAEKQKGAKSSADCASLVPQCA
MrgX1 agonist: human MrgX1 receptor agonism, primary screen. AID 588627. MrgX1-HEK293 cells, Fluo-4 calcium fluorescence, agonist mode; active compounds read high. actives 0.44% (n = 310,000). Q96LB2. B-score at 10 µM;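 active means calcium response B-score plate-corrected fluorescence ratio at least 3 library SD, with starting fluorescence B-score inside 5 SD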
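Test system: HEK293 cells stably expressing human MrgX1 receptor; Input: fifteen thousand cells per well; Dosing: compound delivered in addition one of three; Schedule: overnight seeding, then 1 h dark dye loading; Technique: Fluo-4 NW calcium fluorescence; Measure: B-scored fluorescence response ratio; Controls: positive and negative controls per plate.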
RGS4 pot: RGS4 potentiation or activation; B-score at 10 µM; HEK293 M3R/inducible RGS4, carbachol calcium flux Fluo4; active compounds read low; actives 0.92% (n = 310,000); AID 463111;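 active means B-score of the integrated calcium signal more than 4 SD below the library mean, with starting fluorescence not abnormally high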;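 further: negative B-score means reduced calcium response which marks RGS4 activation or potentiation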
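System: HEK293 FlpIn-TREx cells, stable M3R, doxycycline-inducible RGS4. Timing: overnight RGS4 induction, 30 min dye load 37 °C, 20 min compound RT. Also added: carbachol, ECmax concentration. Measured by: Fluo4 fluorescence kinetic imaging of calcium. Evaluation: integrated calcium ratio converted to B score.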
MrgX1 antagonist: human MrgX1 receptor antagonism, primary screen | B-score at 10 µM | MRGX1-HEK293 calcium flux, Fluo-4, BAM8-22 antagonism; active compounds read low | Q96LB2 | actives 1.3% (n = 310,000);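 active means calcium-response B-score plate-corrected more than 3 library SD below zero, starting fluorescence within 5 deviations, no agonist response on first addition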;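 further: peak minus trough fluorescence over baseline after final BAM8-22 challenge near maximal dose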
* = called active by the depositor. Only some compounds are listed: those with a hit (about 3.5% of all), similar ones and a draw of the others.

Screening O=c1[nH]c2ccccc2c(=O)n1-c1ccc(Cl)cc1Cl returned MrgX1 allo act inactive, RGS4 block inactive, MrgX1 agonist inactive, RGS4 pot inactive and MrgX1 antagonist inactive.
Screening COc1ccc(CNCCc2c(C)[nH]c3ccc(OC(F)(F)F)cc23)c(OC)c1 returned MrgX1 allo act inactive, RGS4 block inactive, MrgX1 agonist inactive, RGS4 pot inactive and MrgX1 antagonist -4.7*.
`COc1cc(OC)c2c(c1)O[C@@H](c1ccc(OC)c(OC)c1)[C@H](O)C2` gave MrgX1 allo act inactive, RGS4 block inactive, MrgX1 agonist inactive, RGS4 pot inactive and MrgX1 antagonist inactive.
`CCOC(C(=O)OCCCN(CC)CC)(c1ccccc1)c1ccccc1` gave MrgX1 allo act inactive, RGS4 block inactive, MrgX1 agonist inactive, RGS4 pot inactive and MrgX1 antagonist inactive.
For Cc1ccc(-n2c(C)nc3cc(Cl)ccc3c2=O)nc1 the results were MrgX1 allo act inactive, RGS4 block inactive, MrgX1 agonist inactive, RGS4 pot inactive and MrgX1 antagonist inactive.
For CC1CCC(NCCc2ccc3c(c2)OCO3)CC1 (stereo not given) the results were MrgX1 allo act inactive, RGS4 block inactive, MrgX1 agonist inactive, RGS4 pot -7* and MrgX1 antagonist inactive.
`C=CCN1C(=O)NC(=O)/C(=C/c2cc3c4c(c2)CCCN4CCC3)C1=O` gave MrgX1 allo act inactive, RGS4 block inactive, MrgX1 agonist inactive, RGS4 pot inactive and MrgX1 antagonist inactive.
Screening COc1ccccc1N1C(=O)NC(=O)/C(=C\c2cnn(-c3ccccc3)c2)C1=O returned MrgX1 allo act inactive, RGS4 block inactive, MrgX1 agonist inactive, RGS4 pot inactive and MrgX1 antagonist inactive.
`CN1CCN(CCOC2c3ccccc3CSc3ccc(Cl)cc32)CC1` (stereo not given) gave MrgX1 allo act inactive, RGS4 block inactive, MrgX1 agonist inactive, RGS4 pot inactive and MrgX1 antagonist -9.4*.
For O=[N+]([O-])c1ccc(N2CCCNCC2)c2ncccc12 the results were MrgX1 allo act inactive, RGS4 block inactive, MrgX1 agonist inactive, RGS4 pot -8.1* and MrgX1 antagonist inactive.
CCOC(=O)c1cccc(-[n+]2c(-c3ccccc3)cc(-c3ccccc3)cc2-c2ccccc2)c1 was read as MrgX1 allo act inactive, RGS4 block inactive, MrgX1 agonist inactive, RGS4 pot -7.7* and MrgX1 antagonist -6.8*.
For Fc1ccc(C(OCCN2CCCC2)c2ccc(Br)cc2)cc1 (stereo not given) the results were MrgX1 allo act inactive, RGS4 block inactive, MrgX1 agonist inactive, RGS4 pot -9.8* and MrgX1 antagonist inactive.
CN(C)c1ccc(-[n+]2c(-c3ccccc3)cc(-c3ccccc3)cc2-c2ccccc2)cc1 was read as RGS4 block inactive and RGS4 pot -9*.
Screening Cc1ccc(Cn2ccccc2=N)cc1 returned MrgX1 allo act inactive, RGS4 block inactive, MrgX1 agonist inactive, RGS4 pot inactive and MrgX1 antagonist inactive.
`Clc1ccc2c(c1)C(OC1CN3CCC1CC3)c1ccccc1CS2` (stereo not given) gave MrgX1 allo act inactive, RGS4 block inactive, MrgX1 agonist inactive, RGS4 pot -8.6* and MrgX1 antagonist inactive.
For Cc1ccc(NP(=O)(Oc2ccccc2F)Oc2ccccc2F)cc1 the results were MrgX1 allo act inactive, RGS4 block inactive, MrgX1 agonist inactive, RGS4 pot inactive and MrgX1 antagonist -6.7*.
For C=CCN1C(=O)/C(=C/c2cc(C)n(-c3ccccn3)c2C)C(=O)NC1=S the results were MrgX1 allo act inactive, RGS4 block inactive, MrgX1 agonist inactive, RGS4 pot inactive and MrgX1 antagonist -5.2*.
For CCOc1cc2c(cc1OCC)-n1cccc1C(c1cc(OC)ccc1F)NC2 (stereo not given) the results were MrgX1 allo act inactive, RGS4 block inactive, MrgX1 agonist inactive, RGS4 pot inactive and MrgX1 antagonist inactive.
CCC(=NCCCN1CCOCC1)c1c(O)n(-c2ccccc2C)c(=O)[nH]c1=O was read as MrgX1 allo act inactive, RGS4 block inactive, MrgX1 agonist inactive, RGS4 pot inactive and MrgX1 antagonist inactive.
`C[N+]1=C(/C=C/Nc2ccccc2)C(C)(C)c2ccccc21` gave MrgX1 allo act inactive, RGS4 block inactive, MrgX1 agonist inactive, RGS4 pot inactive and MrgX1 antagonist -4.9*.
For O=C1NC(=O)C(=Cc2ccc(N3CCOCC3)o2)C(=O)N1 the results were MrgX1 allo act inactive, RGS4 block inactive, MrgX1 agonist inactive, RGS4 pot -7.6* and MrgX1 antagonist inactive.
Screening Cc1nc2ccccc2c(=O)n1/N=C/c1cc(Br)cc(Br)c1O returned MrgX1 allo act inactive, RGS4 block inactive, MrgX1 agonist inactive, RGS4 pot inactive and MrgX1 antagonist -8.6*.
For CC1CCCC(C)N1/N=C/c1c[nH]c2ccc(Br)cc12 (stereo not given) the results were MrgX1 allo act 12*, RGS4 block inactive, MrgX1 agonist inactive, RGS4 pot inactive and MrgX1 antagonist inactive.
Screening CN1CCc2cccc(Cl)c2CC1 returned MrgX1 allo act inactive, MrgX1 agonist inactive and MrgX1 antagonist inactive.
For CN(C)C1(CNC(=O)c2cc(S(=O)(=O)N3CCOCC3)c(Cl)cc2Cl)CCCCC1 the results were MrgX1 allo act inactive, RGS4 block inactive, MrgX1 agonist inactive, RGS4 pot inactive and MrgX1 antagonist inactive.
For c1ccc(CN2CCNCC2)nc1 the results were MrgX1 allo act inactive, RGS4 block inactive, MrgX1 agonist inactive, RGS4 pot inactive and MrgX1 antagonist inactive.
`COc1ccccc1-n1c(-c2ccc(C)cc2)nc2ccccc2c1=O` gave RGS4 block inactive and RGS4 pot inactive.
For O=c1c2ccccc2[se]n1-c1ccccc1 the results were MrgX1 allo act inactive, RGS4 block inactive, MrgX1 agonist 40*, RGS4 pot inactive and MrgX1 antagonist inactive.
COc1ccc(CCNCc2cccn2C)cc1OC was read as MrgX1 allo act inactive, RGS4 block inactive, MrgX1 agonist inactive, RGS4 pot inactive and MrgX1 antagonist inactive.

Source: PubChem
